In ChEMBL document CHEMBL4043299, “Repurposing a Library of Human Cathepsin L Ligands: Identification of Macrocyclic Lactams as Potent Rhodesain and Trypanosoma brucei Inhibitors” (J Med Chem, 2018):
Calls of active or inactive are those of the source. The rule behind the calls is not given here.

What was measured:
[1] = Selectivity index, ratio of Ki for human CatL to Ki for Trypanosoma brucei rhodesiense rhodesain
How it was run: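 Ki from IC50 via Cheng–Prusoff in fluorescence-based protease assay; index = Ki(hCatL)/Ki(RD); Ki as average of two measurements, each in duplicate.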

[2] = tested on: Trypanosoma brucei rhodesiense; assay: Antitrypanosomal activity against bloodstream form of Trypanosoma brucei rhodesiense STIB 900 assessed as parasite growth inhibition after 72 hrs by Alamar blue assay; format: functional
How it was run: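 T. b. rhodesiense STIB900 bloodstream trypomastigotes; cell-growth inhibition read by Alamar blue; IC50 as average of at least 2 measurements.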

[3] = molecular target: Rhodesain (Trypanosoma brucei rhodesiense, UniProt Q95PM0); assay: Inhibition of Trypanosoma brucei rhodesiense rhodesain using Cbz-Phe-Arg-AMC as substrate by fluorimetric method
How it was run: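 Fluorescence-based protease assay. IC50 was converted to Ki by the Cheng-Prusoff equation. Values are the average of two measurements, each run in duplicate.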

[4] = tested on: L6; assay: Cytotoxicity against rat L6 cells after 72 hrs by Alamar blue assay; format: cell-based
How it was run: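 Rat skeletal myoblast L6 cells, growth inhibition; IC50 as average of at least 2 measurements.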

[5] = molecular target: Procathepsin L (Homo sapiens, UniProt P07711); assay: Inhibition of human CatL using Cbz-Phe-Arg-AMC as substrate measured over 30 mins by fluorimetric method
[6] = Selectivity index, ratio of IC50 for rat L6 cells to IC50 for bloodstream form of Trypanosoma brucei rhodesiense STIB 900; format: toxicity; conditions: for selectivity ratio: L6 cells, read-out: Ratio IC50
How it was run: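 Ratio of L6 cell IC50 to T. b. rhodesiense STIB900 trypomastigote IC50.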

[7] = tested on: Trypanosoma brucei rhodesiense; assay: Antitrypanosomal activity against bloodstream form of Trypanosoma brucei rhodesiense STIB 900 assessed as parasite growth inhibition incubated for 24 to 48 hrs followed by 72 hrs recovery by Alamar blue assay; format: functional
[8] = Trypanosoma brucei, STIB 900, 72 h

Sequence of Procathepsin L (P07711 whole entry): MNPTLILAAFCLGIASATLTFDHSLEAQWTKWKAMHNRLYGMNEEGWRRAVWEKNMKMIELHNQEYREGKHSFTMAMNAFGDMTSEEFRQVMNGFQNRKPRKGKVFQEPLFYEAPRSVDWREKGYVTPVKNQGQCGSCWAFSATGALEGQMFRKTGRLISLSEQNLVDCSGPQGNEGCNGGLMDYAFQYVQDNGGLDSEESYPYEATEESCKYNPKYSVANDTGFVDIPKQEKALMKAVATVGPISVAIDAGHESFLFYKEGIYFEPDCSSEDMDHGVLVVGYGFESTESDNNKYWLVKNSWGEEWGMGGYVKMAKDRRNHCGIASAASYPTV
Sequence of Rhodesain (Q95PM0 whole entry): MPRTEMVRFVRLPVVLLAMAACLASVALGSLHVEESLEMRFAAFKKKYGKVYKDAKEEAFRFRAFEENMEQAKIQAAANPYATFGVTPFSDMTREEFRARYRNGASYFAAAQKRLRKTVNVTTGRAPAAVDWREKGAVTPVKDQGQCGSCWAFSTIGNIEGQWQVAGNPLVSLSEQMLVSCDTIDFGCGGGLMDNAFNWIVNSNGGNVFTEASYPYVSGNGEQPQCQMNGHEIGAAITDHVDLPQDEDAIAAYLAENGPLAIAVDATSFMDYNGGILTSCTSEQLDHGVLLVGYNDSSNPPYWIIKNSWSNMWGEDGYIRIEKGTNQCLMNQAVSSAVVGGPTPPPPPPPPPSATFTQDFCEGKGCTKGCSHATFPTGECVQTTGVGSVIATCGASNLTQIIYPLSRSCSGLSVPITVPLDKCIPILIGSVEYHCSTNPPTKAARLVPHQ

Compound | Ratio Ki [1] | IC50 [2, 8] | Ki [3] | IC50 ([4]; Rattus norvegicus, L6, 72 h) | Ki [5] | selectivity ratio [6] | growth inhibition (GI) [7] | IC50 [2] | IC50 ([4]; l6) | Ratio IC50 [6]
N#CC1(NC(=O)[C@@H]2Cc3ccc(c(Cl)c3)OC/C=C/COc3ccc(-c4ccc(F)cc4)cc3C(=O)N2)CC1 (mixture of isomers) | 7.8 | 347 nM | 2 nM | 45300 nM | 15.5 nM | 131 |  |  |  | 
N#CC1(NC(=O)[C@@H]2Cc3ccc(c(Cl)c3)OC/C=C/COc3cc(C(F)(F)F)ccc3C(=O)N2)CC1 | 0.1 | 2 nM | 20.2 nM | 37000 nM | 2.4 nM | 18500 | Active |  |  | 
N#CC1(NC(=O)[C@@H]2Cc3ccc(c(Cl)c3)OC/C=C/CCn3nc(cc3C3CC3)C(=O)N2)CC1 | 0.1 | 5 nM | 17.2 nM | 60600 nM | 2.5 nM | 12100 | Active |  |  | 
N#CC1(NC(=O)[C@@H]2Cc3ccc(c(Cl)c3)OCC#CCOc3c(F)cc(F)cc3C(=O)N2)CC1 (single isomer, unassigned; atropisomer 2) [listing 1 of 2 here] |  |  | 4.8 nM |  | 1.2 nM |  |  | 4 nM | 47100 nM | 11775
N#CC1(NC(=O)[C@@H]2Cc3ccc(c(Cl)c3)OC/C=C/COc3cc4ccccc4cc3C(=O)N2)CC1 (mixture of isomers) | 1.2 | 0.5 nM | 1 nM | 43800 nM | 1.2 nM | 87600 |  |  |  | 
N#CC1(NC(=O)[C@@H]2Cc3ccc(c(Cl)c3)OCC#CCOc3c(F)cc(F)cc3C(=O)N2)CC1 (single isomer, unassigned; atropisomer 1) [listing 1 of 2 here] | 0.3 |  |  |  |  |  |  |  |  | 
N#CC1(NC(=O)[C@@H]2Cc3ccc(c(Cl)c3)OC/C=C/CCn3nc(cc3-c3ccccc3)C(=O)N2)CC1 | 11 | 0.6 nM | 5.2 nM | 40000 nM | 55.7 nM | 66700 |  |  |  | 
N#CC1(NC(=O)[C@@H]2Cc3ccc(c(-c4cccnc4)c3)OCCCCOc3cc(C(F)(F)F)ccc3C(=O)N2)CC1 | 1.1 | 18 nM | 751 nM | 72200 nM | 824 nM | 4010 |  |  |  | 
N#CC1(NC(=O)[C@@H]2Cc3ccc(c(I)c3)OC/C=C/COc3cc(C(F)(F)F)ccc3C(=O)N2)CC1 (mixture of isomers) | 0.6 | 300 nM | 8.7 nM | 30200 nM | 5.6 nM | 101 |  |  |  | 
N#CC1(NC(=O)[C@@H]2Cc3ccc(c(Cl)c3)OC/C=C/COc3ccccc3C(C(F)(F)F)N2)CC1 (stereo partly specified) |  | 9500 nM | 258 nM |  | 443 nM |  |  |  |  | 
N#CC1(NC(=O)[C@@H]2Cc3ccc(c(I)c3)OC/C=C/COc3ccccc3C(=O)N2)CC1 |  |  | 2.5 nM |  |  |  |  |  |  | 
N#CC1(NC(=O)[C@@H]2Cc3ccc(c(Cl)c3)OC/C=C/Cn3cccc(c3=O)C(=O)N2)CC1 |  | 47800 nM | > 20000 nM | > 100000 nM | > 20000 nM |  |  |  |  | 
N#CC1(NC(=O)[C@@H]2Cc3ccc(c(-c4cc[nH]n4)c3)OCCCCOc3ccccc3C(=O)N2)CC1 | 1 | 1230 nM | 1090 nM | 86500 nM | 1110 nM | 70 |  |  |  | 
Cn1cc(-c2cc3ccc2OCCCCOc2cc(C(F)(F)F)ccc2C(=O)N[C@H](C(=O)NC2(C#N)CC2)C3)cn1 | 0.8 | 19 nM | 870 nM | > 100000 nM | 676 nM |  |  |  |  | 
CS(=O)(=O)c1ccc2c(c1)C(=O)N[C@H](C(=O)NC1(C#N)CC1)Cc1ccc(c(Cl)c1)OC/C=C/CO2 | 0.6 | 332 nM | 6.1 nM | > 100000 nM | 3.7 nM |  |  |  |  | 
CS(=O)(=O)c1ccc2c(c1)C(=O)N[C@H](C(=O)NC1(C#N)CC1)Cc1ccc(c(Cl)c1)OC[C@H]1O[C@@H]1CO2 (mixture of isomers) | 0.03 | 16900 nM | 135 nM | 84700 nM | 4.6 nM | 5 |  |  |  | 
N#CC1(NC(=O)[C@@H]2Cc3ccc(c(Cl)c3)OCC#CCOc3c(F)cc(F)cc3C(=O)N2)CC1 (single isomer, unassigned; atropisomer 2) [listing 2 of 2 here] | 0.3 |  |  |  |  |  |  |  |  | 
N#CC1(NC(=O)[C@@H]2Cc3ccc(c(-c4cncnc4)c3)OCCCCOc3cc(C(F)(F)F)ccc3C(=O)N2)CC1 |  | 509 nM | > 20000 nM | > 100000 nM | 6390 nM |  |  |  |  | 
N#CC1(NC(=O)[C@@H]2Cc3ccc(c(-c4cccnc4)c3)OCCCCOc3ccccc3C(=O)N2)CC1 | 1.2 | 1930 nM | 837 nM | > 100000 nM | 997 nM |  |  |  |  | 
N#CC1(NC(=O)[C@@H]2Cc3ccc(c(I)c3)OCCCCOc3cc(C(F)(F)F)ccc3C(=O)N2)CC1 | 0.1 | 30 nM | 57.4 nM | 56800 nM | 5.8 nM | 1890 |  |  |  | 
N#CC1(NC(=O)[C@@H]2Cc3ccc(c(Cl)c3)OC/C=C/COc3cc(-c4cnn(C(F)F)c4)ccc3C(=O)N2)CC1 (mixture of isomers) | 1.4 | 336 nM | 5.4 nM | 44300 nM | 7.4 nM | 132 |  |  |  | 
N#CC1(NC(=O)[C@@H]2Cc3ccc(c(Cl)c3)OC/C=C/COc3c(F)cc(F)cc3C(=O)N2)CC1 |  |  |  |  |  |  | Active |  |  | 
N#CC1(NC(=O)[C@@H]2Cc3ccc(c(Cl)c3)OCC#CCOc3c(F)cc(F)cc3C(=O)N2)CC1 (single isomer, unassigned; atropisomer 1) [listing 2 of 2 here] |  | 8 nM | 80.6 nM | 45600 nM | 24.1 nM |  |  |  |  | 5700
N#CC1(NC(=O)[C@@H]2Cc3ccc(c(Cl)c3)OC/C=C/Cn3c(=O)c(cc4cc(Cl)ccc43)C(=O)N2)CC1 (mixture of isomers) | 0.9 | 8 nM | 299 nM | 16200 nM | 274 nM | 2020 |  |  |  | 
CC(C)(C)c1cc2nn1CC/C=C/COc1ccc(cc1Cl)C[C@@H](C(=O)NC1(C#N)CC1)NC2=O | 0.1 | 0.6 nM | 18 nM | 38500 nM | 2.3 nM | 64200 |  |  |  | 
Cc1cc2nn1CC/C=C/COc1ccc(cc1Cl)C[C@@H](C(=O)NC1(C#N)CC1)NC2=O (mixture of isomers) | 0.8 | 6 nM | 52.4 nM | > 100000 nM | 40.3 nM |  |  |  |  | 
N#CC1(NC(=O)[C@@H]2Cc3ccc(c(Cl)c3)OC/C=C/COc3cc(-c4ccc(Cl)nc4)ccc3C(=O)N2)CC1 (mixture of isomers) | 2.4 | 338 nM | 3 nM | 6490 nM | 7.3 nM | 19 |  |  |  | 
